21 compounds from ChEMBL document CHEMBL4665711, “Synthesis of (Z)-3-(arylamino)-1-(3-phenylimidazo[1,5-a]pyridin-1-yl)prop-2-en-1-ones as potential cytotoxic agents” (Bioorg Med Chem Lett, 2020) can be followed below.

By IC50 is commonly meant the midpoint of a concentration-inhibition curve. As usually defined, the GI50 is the concentration that inhibits growth by half.

One test relates to A549. Put plainly: Cytotoxicity against human A549 cells assessed as reduction in cell viability incubated for 48 hrs by MTT assay. Type of test: functional, cell-based. The following applies: A549, 48 h. The gist of the method:
(§1)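 Cancer cell lines were exposed to drug for 48 h, and the 50% inhibitory concentration was determined. Values are averages of three individual experiments. A549, HCT-116, BT-474 and MDA-MB-231 are human lines; B16F10 is a murine melanoma line.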

In a further test the test system is BT-474. Put plainly: Cytotoxicity against human BT-474 cells assessed as reduction in cell viability incubated for 48 hrs by MTT assay. The test is classed as functional, cell-based. The following applies: BT-474, 48 h. In outline:
as §1
A general note: Formazan colour is commonly taken as a measure of viable cells.

Another test deals with HCT-116. Put plainly: Cytotoxicity against human HCT-116 cells assessed as reduction in cell viability incubated for 48 hrs by MTT assay. The test is classed as functional, cell-based. The following applies: HCT-116, 48 h. In outline: as §1
The test system of the next test is B16-F10. Description: Cytotoxicity against mouse B16-F10 cells assessed as reduction in cell viability incubated for 48 hrs by MTT assay. The test is classed as functional, cell-based. The following applies: B16-F10, 48 h. The gist of the method:
as §1

Another test deals with MDA-MB-231. Put plainly: Cytotoxicity against human MDA-MB-231 cells assessed as reduction in cell viability incubated for 48 hrs by MTT assay. The test is classed as functional, cell-based. The following applies: MDA-MB-231, 48 h. In outline:
as §1

Test [1] can be described thus: Cytotoxicity against human lung cancer cells assessed as reduction in cell viability incubated for 48 hrs by MTT assay. The following applies: Lung cancer cell line. Type of test: functional.
The nature of test [2]: Cytotoxicity against human lung cancer cells assessed as reduction in cell viability incubated for 24 hrs by MTT assay. The test is classed as functional. The following applies: Lung cancer cell line.
Test [3] in a line: Cytotoxicity against human breast cancer cells assessed as reduction in cell viability incubated for 24 hrs by MTT assay. The test is classed as functional. The following applies: Breast cancer cell line.

As for `O=C(/C=C\Nc1cnc2ccccc2c1)c1nc(-c2ccccc2)n2ccccc12`, the 50% inhibitory concentration (IC50) in the test on A549 is over 30 µM; with BT-474, 19.7 µM; with HCT-116, over 30 µM; in the test with B16-F10 it was 3.78 µM; in the test with MDA-MB-231, 12.3 µM.
On to `O=C(/C=C\Nc1ccc(Cl)cc1)c1nc(-c2ccc(C(F)(F)F)cc2)n2ccccc12`, for which the IC50 in the test on A549 is 18.5 µM; in the test on BT-474, 3.82 µM; with HCT-116, 11.5 µM; with B16-F10, over 30 µM; in the test on MDA-MB-231, 3.84 µM.
As for `O=C(/C=C\Nc1ccc(O)cc1)c1cn(-c2ccccc2)nc1-c1ccc(F)cc1`, the IC50 in test [1] amounted to 1.5 µM.
Take `COc1ccc(N/C=C\C(=O)c2nc(-c3ccc(C(F)(F)F)cc3)n3ccccc23)cc1`: the IC50 in the test with A549 was 21.8 µM; in the test on BT-474, over 30 µM; in the test with HCT-116 it was 7.72 µM; with B16-F10, over 30 µM; in the test on MDA-MB-231 it was over 30 µM.
In the case of `COc1ccc(N/C=C\C(=O)c2nc(-c3ccc(OC)cc3)n3ccccc23)cc1`, the IC50 with BT-474 was 15.4 µM; in the test on HCT-116, over 30 µM; in the test on B16-F10, 2.12 µM; in the test on MDA-MB-231, over 30 µM.
As to `COc1ccc(N/C=C\C(=O)c2nc(-c3ccc(F)cc3)n3ccccc23)cc1`, the IC50 with A549 was 19.2 µM; in the test on BT-474 it was 15.7 µM; in the test with HCT-116, over 30 µM; in the test on B16-F10 it was 2.56 µM; in the test on MDA-MB-231, over 30 µM.
Take `Cc1cc2cc(N/C=C\C(=O)c3nc(-c4ccc(F)cc4)n4ccccc34)ccc2[nH]1`: the concentration for half-maximal inhibition (IC50) in the test with A549, in the test on BT-474, in the test with HCT-116, in the test on B16-F10 and in the test on MDA-MB-231 was over 30 µM in each case.
`O=C1Nc2ccccc2/C1=C\c1nc(-c2ccccc2F)n2ccccc12`: the GI50 in test [2] amounted to 3.46 µM.
With `O=C(/C=C\Nc1ccc2cc[nH]c2c1)c1nc(-c2ccc(C(F)(F)F)cc2)n2ccccc12`, the concentration for half-maximal inhibition (IC50) with A549, in the test on BT-474, in the test with HCT-116, in the test with B16-F10 and in the test on MDA-MB-231 was over 30 µM in each case.
For `O=C(/C=C\Nc1ccc(F)cc1)c1nc(-c2ccc(F)cc2)n2ccccc12`, the IC50 in the test on A549 was 13.2 µM; with BT-474 it was 16.9 µM; in the test with HCT-116, over 30 µM; in the test on B16-F10, over 30 µM; in the test on MDA-MB-231, 25.1 µM.
Turning to `COC(=O)Nc1nc2cc(C(=O)c3cccs3)ccc2[nH]1` [NOCODAZOLE], the 50% inhibitory concentration (IC50) in the test with A549 stood at 3.63 µM; with BT-474, 2.72 µM; with HCT-116, 2.82 µM; in the test on B16-F10, 3.12 µM; in the test with MDA-MB-231, 1.83 µM.
Turning to `COc1ccc(N/C=C\C(=O)c2nc(-c3ccccc3)n3ccccc23)cc1`, the IC50 in the test on A549 is over 30 µM; in the test on BT-474, 12.8 µM; in the test with HCT-116, 7.01 µM; in the test on B16-F10, 1.79 µM; in the test on MDA-MB-231, 28.2 µM.
As for `O=C(/C=C\Nc1cnc2ccccc2c1)c1nc(-c2ccc(C(F)(F)F)cc2)n2ccccc12`, the IC50 in the test on A549, with BT-474, with HCT-116, in the test on B16-F10 and in the test with MDA-MB-231 was over 30 µM in each case.
Take `COc1ccc(-c2nc(C(=O)/C=C\Nc3ccc(F)cc3)c3ccccn23)cc1`: the IC50 in the test with A549, in the test with BT-474, in the test with HCT-116, with B16-F10 and in the test with MDA-MB-231 was over 30 µM each time.
On to `COc1ccc(-c2nc(C(=O)/C=C\Nc3ccc4[nH]ccc4c3)c3ccccn23)cc1`, for which the concentration for half-maximal inhibition (IC50) turned out to be 4.8 µM with A549; 13 µM in the test on BT-474; 17.4 µM in the test on HCT-116; 5.12 µM in the test with B16-F10; 28.7 µM in the test with MDA-MB-231.
For `COc1ccc(N/C=C\C(=O)c2nc(-c3ccc(C(F)(F)F)cc3)n3ccccc23)cc1OC`, the IC50 in the test with A549, with BT-474, in the test with HCT-116, in the test with B16-F10 and in the test on MDA-MB-231 was over 30 µM in each case.
In the case of `COc1ccc(-c2nc(C(=O)/C=C\Nc3ccc(Cl)cc3)c3ccccn23)cc1`, the IC50 with BT-474 is 37.3 µM; in the test with HCT-116, over 30 µM; with B16-F10, 1.24 µM; in the test on MDA-MB-231, over 30 µM.
With `O=C(/C=C\Nc1ccc(F)cc1)c1nc(-c2ccc(C(F)(F)F)cc2)n2ccccc12`, the IC50 in the test with A549, with BT-474, with HCT-116, in the test on B16-F10 and with MDA-MB-231 was over 30 µM throughout.
As for `Fc1ccccc1-c1nc(-c2nc3ccc(C(F)(F)F)cc3[nH]2)c2ccccn12`, the GI50 in test [3] was determined as 1.37 µM.
As to `O=C(/C=C\Nc1ccc2[nH]ccc2c1)c1nc(-c2ccc(C(F)(F)F)cc2)n2ccccc12`, the IC50 came to 5.19 µM in the test with A549; 5.19 µM in the test on BT-474; 27.1 µM in the test with HCT-116; 18.2 µM with B16-F10; 1.18 µM with MDA-MB-231.
Regarding `COc1ccc(N/C=C\C(=O)c2nc(-c3ccc(F)cc3)n3ccccc23)cc1OC`, the concentration for half-maximal inhibition (IC50) with A549, in the test with BT-474, in the test with HCT-116, with B16-F10 and in the test with MDA-MB-231 was over 30 µM each time.
